Assay results of several laboratories.
Compare with care: the assays were run in different laboratories.
Target: Vascular endothelial growth factor receptor 1 (FLT1, Homo sapiens, UniProt P17948)
Sequence (P17948 827-1158, limits assumed, as in one of the studies): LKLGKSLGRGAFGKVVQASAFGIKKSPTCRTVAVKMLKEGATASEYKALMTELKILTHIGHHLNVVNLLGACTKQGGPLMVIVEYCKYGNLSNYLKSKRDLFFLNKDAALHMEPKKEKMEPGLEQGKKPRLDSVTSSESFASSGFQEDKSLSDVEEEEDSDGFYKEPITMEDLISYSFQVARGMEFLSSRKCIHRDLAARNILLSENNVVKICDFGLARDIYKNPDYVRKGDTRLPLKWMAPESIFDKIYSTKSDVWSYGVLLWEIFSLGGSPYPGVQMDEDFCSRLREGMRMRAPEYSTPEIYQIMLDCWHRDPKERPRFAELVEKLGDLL

| Structure (SMILES) | observed | action | technique | endpoint | result |
| --- | --- | --- | --- | --- | --- |
| Cc1cnc(-c2ccc(-c3ccc(NC(=O)Nc4c(F)cc(F)cc4F)cc3F)c3c2C(=O)NC3)[nH]1 | binding |  | competition with immobilised ligand | Kd | 13 nM |
| COc1ccc2c(Oc3ccc4c(C(=O)Nc5ccccc5N)cccc4c3)ccnc2c1 | enzyme activity | inhibitor |  | IC50 | 8 nM |
| CC(C)(C)n1nc(-c2cnc3cc(OC4CC4)ccc3c2)c(C(N)=O)c1N | cell-free assay |  |  | IC50 | > 10000 nM |
| C=CC(=O)Nc1cccc(CN2C(=O)N(c3c(Cl)c(OC)cc(OC)c3Cl)Cc3cnc(NCCCCN(CC)CC)nc32)c1 | binding |  | competition with immobilised ligand | Kd | 32 nM |
| CNC(=O)c1cc2c(Oc3ccc(NC(=O)C4(C(=O)Nc5ccc(F)cc5)CC4)cc3)ccnc2cc1OC | enzyme activity | inhibitor | radiometric | IC50 | 13 nM |
| Cc1ccc(NC(=O)c2ccc(C)c(C(F)(F)F)c2)cc1C#Cc1nn(C2CCC(O)CC2)c2ncnc(N)c12 (centres unmarked) | enzyme activity | inhibitor | radiometric | IC50 | 15 nM |
| CC(C)(C)n1nc(-c2ccc3nc(OC4CC4)ccc3c2)c(C(N)=O)c1N | cell-free assay |  |  | IC50 | 8380 nM |
| Cc1ccc(C(=O)Nc2ccc(Oc3cc4cnn(C)c4cc3-c3cn[nH]c3)c(F)c2)c(=O)n1-c1ccc(F)cc1 | enzyme activity in cells | inhibitor |  | IC50 | > 1000 nM |
